Active and inactive are the calls of the source. No cut-off for these calls is given here.
Columns and labels:
Major prion protein [1] = target: T1, Major prion protein (Mesocricetus auratus, UniProt P04273); test: Binding affinity to Syrian hamster PrPC
ScN2a = test: Antiprion activity against mouse prion protein RML infected mouse ScN2a cells assessed as reduction in proteinase K-resistant PrPSc level at 10 to 100 uM incubated for 5 days followed by proteinase K digestion by Western blot method relative to control; assay type: cell-based
Outline: (§1)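 RML scrapie-infected mouse N2a (ScN2a) cells treated for 5 days at […]. Lysates were made in 0.5% NP-40/0.5% deoxycholate Tris-HCl pH 8 buffer and normalised to 1 mg/ml protein. They were digested with 20 µg/ml proteinase K for 1 h at 37 °C, stopped with PMSF, and pelleted at 100,000g. Pellets were immunoblotted with 6D11-biotin. DMSO and quinacrine controls set the normalised percent PrPSc change.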

[2] = Antiprion activity against mouse prion protein RML infected mouse ScN2a cells assessed as reduction in proteinase K-resistant PrPSc level incubated for 5 days followed by proteinase K digestion by Western blot method relative to control; assay type: cell-based; conditions: 120 h; outline: as §1
Major prion protein [3] = target: T1, Major prion protein; test: Binding affinity to Syrian hamster PrPC assessed as inhibition of PrPC protein conversion to PrPSc by Western blot
[4] = target: Major prion protein (Mesocricetus auratus) (UniProt P04273); test: Binding affinity to Syrian hamster PrPC assessed as inhibition of PrPC protein conversion to PrPSc by measuring PrPSc level relative to untreated control; set-up: concentration or dose not given beside the values
[5] = target: Major prion protein (Mesocricetus auratus) (UniProt P04273); test: Binding affinity to C-terminal 6x-His-tagged Syrian hamster PrPC (90 to 232 residues) by 15N-HSQC NMR spectroscopy
Outline: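 Uniformly 15N-labelled Syrian hamster PrPC residues 90–232 was titrated with ligand at a 5:1 ligand/protein molar ratio. 15N-HSQC spectra were recorded, and binding was read as chemical shift changes and signal attenuation of residues.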

Major prion protein (Mesocricetus auratus), sequence (P04273 whole entry, the tested form may be a part): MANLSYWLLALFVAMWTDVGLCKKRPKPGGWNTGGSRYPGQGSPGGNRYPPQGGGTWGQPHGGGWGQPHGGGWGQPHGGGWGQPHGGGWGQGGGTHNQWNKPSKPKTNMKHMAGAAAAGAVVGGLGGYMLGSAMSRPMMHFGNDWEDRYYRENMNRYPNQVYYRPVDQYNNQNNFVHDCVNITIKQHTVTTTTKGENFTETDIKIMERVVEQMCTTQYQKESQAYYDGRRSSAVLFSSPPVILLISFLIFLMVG
T1 sequence (P04273 whole entry): as the sequence (P04273 whole entry, the tested form may be a part) above

Compound	Kd (Major prion protein [1]) [µM]	inhibition (ScN2a)	IC50 [2] [µM]	EC50 (Major prion protein [3]) [µM]	Activity [4] [%]	Activity [5]
COc1ccc(OC)c(Nc2nnc(-c3cc4cccc(OC)c4oc3=O)s2)c1	46.4	Active	20	–	–	–
Cc1cccc2cc3c(N)c(C(=O)NC4CCCC4)sc3nc12	–	–	–	7.37	41.9	–
O=C(CN1C(=O)N[C@@]2(CCCc3ccccc32)C1=O)N1CCCCC1	–	–	–	7.17	67.1	–
CCC(C)C(NC(=O)c1ccccc1)C(=O)N1CCc2ccccc21 (stereo unspecified)	51.2	–	–	7.43	36.8	Active
COc1ccc(-c2cnc(N)nc2-c2ccc(OC)cc2)cc1	–	Active	35	–	–	–
C=CNC(=O)NC(C)=O	–	–	–	7.24	56.7	–
COc1ccc(-c2cnc(N)nc2C)cc1OC	–	Active	35	–	–	–
O=C(N[C@@H]1CCc2ccccc2C1)C(=O)O[C@@H]1C=CCc2ccccc21	–	–	–	7.27	53	–
O=C(CN1C(=O)COc2ccccc21)N1CCCc2ccccc21	–	–	–	7.24	57.5	–
N#Cc1c(NC(=O)c2cc3c(s2)CCCC3)sc2c1CCCC2	–	–	–	7.17	66.9	–
COc1ccc(-c2nc(N)sc2C)c(OC)c1	–	Active	35	–	–	–
CC1CCCCC1NC(=O)COc1ncnc2sc3c(c12)CCC3 (stereo unspecified)	–	–	–	7.16	68.8	–
Cc1cc2cc3c(cc2nc1SCCN1CCCCC1)OCCO3	50.8	–	–	7.32	47.4	–
O=C(COC(=O)c1c2c(nc3ccccc13)CCC2)NC1CCCC1	–	–	–	7.2	62.9	–
CN1/C(=C/C(=O)Nc2cccs2)c2ccccc2CC1(C)C	–	–	–	7.24	57.4	–
CC1Cc2ccccc2N1C(=O)COc1ncnc2sccc12 (stereo unspecified)	–	–	–	7.17	67.4	–
C[C@@H]1CCCCN1CC(=O)N[C@@H]1S[C@H]2CCCC[C@@H]2[C@H]1C#N	–	–	–	7.23	58.8	–
COc1ccc(-c2nc(N)sc2-c2ccc(OC)cc2)cc1	15.5	Active	> 100	–	–	–
O=C(CSc1ncnc2sc3c(c12)CCC3)NCC1CCCO1 (stereo unspecified)	–	–	–	7.02	–	–
CCC[C@@H]1Nc2ccccc2N1CC(=O)N1CCCc2ccccc21	–	–	–	7.17	67.2	–
CCCCNc1nc2ccccc2n1CC(=O)N1CCc2ccccc21	–	–	–	7.42	37.3	–
O=C(CCc1nc2ccccc2c(=O)[nH]1)NC1CCCc2ccccc21 (stereo unspecified)	–	–	–	7.18	65	–
COc1ccc(OC)c(-c2nc(NC(=O)c3cc(OC)c(OC)c(OC)c3)sc2C)c1	185	Active	75	–	–	–
O=C(CN1C(=O)c2cccc3cccc1c23)N[C@@H]1C[C@H]2CC[C@@H]1C2	–	–	–	7.18	65	–
O=C(CC1CNc2ccccc21)NC1CCc2ccccc2C1 (stereo unspecified)	48.6	–	–	7.25	55.3	–
O=C(NC1CCCC1)C1CCCN1C(=O)Nc1ccccc1 (stereo unspecified)	–	–	–	7.19	63.2	–
Cc1cccc2cc(C#N)c(N3CCCN(C(=O)C4CCC4)CC3)nc12	–	–	–	7.29	50.6	–
O=C(CN1CCc2ccccc21)[C@H]1COc2cc3c(cc21)CCC3	–	–	–	–	63.7	–

From ChEMBL document CHEMBL4177581, “The compound (3-{5-[(2,5-dimethoxyphenyl)amino]-1,3,4-thiadiazolidin-2-yl}-5,8-methoxy-2H-chromen-2-one) inhibits the prion protein conversion from PrPC to PrPSc with lower IC50 in ScN2a cells” (Bioorg Med Chem, 2017)
